# Measurements from ChEMBL document CHEMBL1149285, “Identification of novel parasitic cysteine protease inhibitors using virtual screening. 1. The ChemBridge database” (J Med Chem, 2004).
# The source made the active and inactive calls. The rule behind the calls is not given here.
# Experiments:
# Leishmania donovani = test: Antileishmanial activity against Leishmania donovani promastigotes after 72 hrs by Alamar blue assay; format: functional, organism-based
# In short: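 L. donovani promastigote culture at 2 × 10⁶ cells/mL given diluted compounds, incubated 72 h at 26 °C; growth read by Alamar blue. Pentamidine and amphotericin B as reference agents; IC50 computed from growth inhibition curve.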
# Falcipain 2 = molecular target: T1, Falcipain 2 (Plasmodium falciparum, UniProt Q9N6S8); test: Inhibition of Plasmodium falciparum recombinant falcipain-2
# T1 sequence (Q9N6S8 whole entry): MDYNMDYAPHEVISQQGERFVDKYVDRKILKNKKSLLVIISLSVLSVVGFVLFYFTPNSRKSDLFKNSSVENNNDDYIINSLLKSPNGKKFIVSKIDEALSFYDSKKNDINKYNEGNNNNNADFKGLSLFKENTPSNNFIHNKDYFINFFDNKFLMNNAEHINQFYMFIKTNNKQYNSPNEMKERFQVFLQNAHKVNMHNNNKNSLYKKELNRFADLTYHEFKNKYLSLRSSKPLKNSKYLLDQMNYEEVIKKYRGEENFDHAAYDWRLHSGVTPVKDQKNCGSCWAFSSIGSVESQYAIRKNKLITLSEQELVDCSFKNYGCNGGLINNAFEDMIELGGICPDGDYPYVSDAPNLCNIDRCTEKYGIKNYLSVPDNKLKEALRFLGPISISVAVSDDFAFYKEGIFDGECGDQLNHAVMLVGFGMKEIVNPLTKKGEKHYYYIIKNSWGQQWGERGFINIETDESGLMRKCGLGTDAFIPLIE
# In short: (§1)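 Equal amounts of recombinant enzyme preincubated 30 min at room temperature with serial inhibitor dilutions from DMSO stocks (DMSO at most 1% in assay) in 100 mM sodium acetate pH 5.5, 10 mM dithiothreitol. Z-Leu-Arg-AMC then added to 25 μM final; fluorescence followed 15 min at room temperature. IC50 taken from percent activity versus concentration plots.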
# [1] = molecular target: T2, Cysteine protease (Leishmania donovani) (UniProt Q95WR6); test: Inhibition of Leishmania donovani cysteine protease
# T2 sequence (whole entry): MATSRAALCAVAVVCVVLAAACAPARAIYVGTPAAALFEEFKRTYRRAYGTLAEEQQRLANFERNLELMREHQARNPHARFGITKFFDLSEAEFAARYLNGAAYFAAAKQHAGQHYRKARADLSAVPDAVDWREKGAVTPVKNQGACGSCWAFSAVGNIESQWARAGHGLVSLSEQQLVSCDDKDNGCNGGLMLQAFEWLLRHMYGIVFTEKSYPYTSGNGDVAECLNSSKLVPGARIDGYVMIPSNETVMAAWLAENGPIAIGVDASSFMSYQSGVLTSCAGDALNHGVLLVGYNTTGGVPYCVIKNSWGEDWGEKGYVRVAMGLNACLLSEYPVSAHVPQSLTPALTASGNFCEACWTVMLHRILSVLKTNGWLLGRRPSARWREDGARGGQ
# Plasmodium falciparum [2] = test: Antiplasmodial activity against chloroquine-resistant Plasmodium falciparum W2 as LDH activity after 48 hrs; format: functional, organism-based; settings: W2, 48 h
# In short: (§2)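 Asynchronous P. falciparum cultures (2% hematocrit, 2% parasitemia) were exposed to compound dilutions prepared in DMSO. They were incubated 48 h at 37 °C in a humidified chamber under 90% N2, 5% CO2, 5% O2. Growth was read as parasite lactate dehydrogenase activity using Malstat reagent. Medium-only and erythrocyte-only wells were included, with chloroquine and artemisinin as positive and DMSO as negative controls.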
# Plasmodium falciparum [3] = test: Antiplasmodial activity against chloroquine-sensitive Plasmodium falciparum D6 after 48 hrs as LDH reporter activity; format: functional, organism-based; settings: D6, 48 h; in short: as §2
# Vero = test: Cytotoxicity against Vero cells at 23.8 ug/mL by Neutral red assay; format: cell-based; settings: chlorocebus sabaeus
# In short: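 VERO monkey kidney […] exposed to compounds alongside the antiparasitic assays, viability by Neutral Red uptake; highest concentration tested 23.8 μg/mL; IC50 computed from growth inhibition curve.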
# [4] = molecular target: T3, Cysteine protease falcipain-3 (Plasmodium falciparum, UniProt Q9NBA7); test: Inhibition of Plasmodium falciparum recombinant falcipain-3; in short: as §1
# T3 sequence (Q9NBA7 whole entry): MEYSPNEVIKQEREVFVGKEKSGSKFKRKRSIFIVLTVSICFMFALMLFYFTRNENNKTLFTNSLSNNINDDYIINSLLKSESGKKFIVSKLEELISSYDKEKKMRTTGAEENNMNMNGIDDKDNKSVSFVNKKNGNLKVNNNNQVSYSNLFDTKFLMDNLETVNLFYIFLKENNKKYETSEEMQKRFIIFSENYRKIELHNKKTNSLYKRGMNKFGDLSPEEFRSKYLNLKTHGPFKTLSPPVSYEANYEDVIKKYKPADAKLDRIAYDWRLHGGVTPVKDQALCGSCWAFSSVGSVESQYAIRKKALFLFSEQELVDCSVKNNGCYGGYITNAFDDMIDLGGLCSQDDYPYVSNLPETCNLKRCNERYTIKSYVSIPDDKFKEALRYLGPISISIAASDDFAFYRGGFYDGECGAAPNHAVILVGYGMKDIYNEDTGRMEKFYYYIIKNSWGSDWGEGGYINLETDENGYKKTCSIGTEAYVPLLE
Structure (SMILES),Activity (Leishmania donovani),IC50 (Falcipain 2),Activity [1],EC50 (Plasmodium falciparum [2]),EC50 (Plasmodium falciparum [3]),Activity (Vero),IC50 [4],IC50 (Leishmania donovani)
O=C(N/N=C/c1ccccc1O)c1cccc(C(=O)N/N=C/c2ccccc2O)n1,inactive,7 µM,inactive,6.2 µM,3.7 µM,Non-toxic,10.5 µM,–
N=C(N)c1ccc(OCCCCCOc2ccc(C(=N)N)cc2)cc1 [PENTAMIDINE],–,–,–,–,–,–,–,2000 nM
CC(C)C[C@H](NC(=O)[C@H]1O[C@@H]1C(=O)O)C(=O)NCCCCN=C(N)N [E-64],–,0.015 µM,–,–,–,–,0.035 µM,–
C/C(=N\NS(=O)(=O)c1ccc(C)cc1)c1c(O)c2ccccc2oc1=O,inactive,3.9 µM,inactive,63.9 µM,63.9 µM,Non-toxic,13.9 µM,–
O=C(NCc1ccc(/C=c2/sc3n(c2=O)CCN=3)o1)C(=O)Nc1ccccc1,inactive,6.2 µM,inactive,> 60 µM,> 60 µM,Non-toxic,11.8 µM,–
O=C(Nc1cccc(O)c1)c1cccc(S(=O)(=O)Nc2cccc(O)c2)c1,–,> 50 µM,inactive,37.7 µM,35.1 µM,Non-toxic,> 50 µM,300 nM
O=C(N/N=C/c1ccc(/C=N/NC(=O)c2ccccc2O)cc1)c1ccccc1O,inactive,2.2 µM,inactive,34.8 µM,31.1 µM,Non-toxic,27.8 µM,–
CCCc1cc(=O)[nH]c(SCC(=O)Nc2ccccc2)n1,–,59.9 µM,–,–,–,Non-toxic,> 50 µM,–
C[C@@H]1[C@H](O)[C@@H](C)/C=C/C=C/C=C/C=C/C=C/C=C/C=C/[C@H](O[C@@H]2O[C@H](C)[C@@H](O)[C@H](N)[C@@H]2O)C[C@@H]2O[C@](O)(C[C@@H](O)C[C@@H](O)[C@H](O)CC[C@@H](O)C[C@@H](O)CC(=O)O[C@H]1C)C[C@H](O)[C@H]2C(=O)O [AMPHOTERICIN B],–,–,–,–,–,–,–,160 nM
C[C@@H]1CC[C@H]2[C@@H](C)C(=O)O[C@@H]3O[C@@]4(C)CC[C@@H]1[C@]32OO4 [ARTEMISININ],–,–,–,0.017 µM,0.012 µM,–,–,–
O=C(CSc1nnnn1-c1ccccc1)Nc1ccc(-n2cnnn2)cc1,inactive,7.5 µM,inactive,50.1 µM,62.7 µM,Non-toxic,5.4 µM,–
N#CCC(=O)N/N=C\c1ccc(OCC(=O)Nc2ccc(F)cc2)cc1,inactive,5.7 µM,inactive,67.2 µM,59.3 µM,Non-toxic,> 50 µM,–
OC[C@H](O)/C=N/Nc1nc(Nc2ccccc2)nc(N2CCCCC2)n1,–,54.6 µM,inactive,5.3 µM,4.8 µM,Non-toxic,> 50 µM,3600 nM
CCCS(=O)(=O)N1CCN(S(=O)(=O)c2ccc3ccccc3c2)CC1,inactive,12.4 µM,inactive,> 62.2 µM,> 62.2 µM,Non-toxic,29.6 µM,–
CCN(CC)CCCC(C)Nc1ccnc2cc(Cl)ccc12 (configuration not stated) [CHLOROQUINE],–,–,–,0.28 µM,0.009 µM,–,–,–
O=C(CNC(=O)[C@@H]1COc2ccccc2O1)N/N=C/c1cccs1,inactive,26.6 µM,inactive,68.9 µM,68.9 µM,Non-toxic,> 50 µM,–
Cc1cccc(NC(=O)CCC(=O)N/N=C/c2cc(Cl)ccc2O)c1,inactive,7.5 µM,inactive,12.1 µM,13.5 µM,Non-toxic,5.4 µM,–
OC[C@@H](O)/C=N/Nc1nc(Nc2ccccc2)nc(Nc2ccccc2)n1,–,> 50 µM,inactive,3.3 µM,2.5 µM,Non-toxic,> 50 µM,1900 nM
O=C(CSc1ccc2ccccc2n1)N/N=C/c1ccc(O)cc1O,inactive,63.4 µM,inactive,67.3 µM,32.5 µM,Non-toxic,> 50 µM,–
Oc1ccc(Nc2nc(-c3cccnc3)cs2)cc1,–,22.5 µM,inactive,50.1 µM,52 µM,Non-toxic,> 50 µM,11500 nM
CCCc1cc(O)nc(SCC(=O)Nc2ccccc2)n1,inactive,–,inactive,> 78.4 µM,> 78.4 µM,–,–,–
Oc1ccc(/C=N/CC/N=C/c2ccc(O)cc2O)c(O)c1,inactive,20.8 µM,inactive,74.9 µM,46.6 µM,Non-toxic,> 50 µM,–
O=C(Cc1nnc(NC(=O)c2ccccc2)s1)N/N=C\c1ccc(O)c(O)c1,inactive,31.1 µM,inactive,> 59.9 µM,> 59.9 µM,Non-toxic,> 50 µM,–
